HCT116 PTEN-null = suppresses growth of cells with PTEN deletion | viability, % at 10 µM | HCT116 PTEN-null viability, CellTiter-Glo, 60 h; active compounds read low | AID 827 | actives 1.2% (n = 140,000);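 active = viability at or below a set limit, 4 SD under the median of all tested compounds, cut at about 3.7% in these data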;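 also: PTEN knockout HCT116 line with beta catenin targeted HCT116 as companion control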
Fibroblast inh = blocks proliferation of human lung fibroblasts; viability, % at 10 µM; actives 1.1% (n = 85,000); LL 47 human lung fibroblast viability, ATP luminescence; active compounds read low;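 active = viability at or below 50% in the single dose screen; inactive = viability above 50%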;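 also: compound exposure lasted 72 h before the ATP readout; 100% = median luminescence of untreated cell-only wells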
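Test system: LL 47 human lung fibroblasts / Incubation: 72 h compound exposure at 37 °C after overnight plating / Technique: luminescent ATP detection, CellTiter-Glo / Compound dosing: 0.1% DMSO in all compound wells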
HUVEC prolif 384 = inhibitors of human endothelial cell proliferation | HUVEC proliferation, CellTiter-Glo luminescence, 72 h; active compounds read low | viability, % at 10 µM (by protocol) | AID 648 | actives 1.1% (n = 86,000);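 active = viability at or below 30%; inactive = viability above 30%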;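 also: 100% = median luminescence of DMSO-only cell control wells on each plate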
H69AR growth 86K = blocks growth of human H69AR lung tumor cells; H69AR lung tumor viability, ATP luminescence, 72 h; active compounds read low; viability, % at 10 µM; actives 6% (n = 85,000);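 active = viability at or below 40%; inactive = viability above 40%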;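 also: multidrug resistant small cell line overexpressing MRP-1 efflux transporter; 100% = mean luminescence of untreated control wells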
HCT116 bCat-KO = beta-catenin-lacking colon tumor cell growth suppression; actives 1.5% (n = 140,000); viability, % at 10 µM; HCT116 beta-catenin knockout viability, CellTiter-Glo, 60 h; active compounds read low;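 active = viability at or under a set limit, the compound median less 4 SD, cut at about 6% in these data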;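 also: 0% = Hyamine 1622 control at 20 µM and 100% = untreated cell control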
Active calls of the source: *; . = no result given. The full list was thinned out, with hits kept by preference.

SMILES	HCT116 PTEN-null	Fibroblast inh	HUVEC prolif 384	H69AR growth 86K	HCT116 bCat-KO
CC1CN(c2ncnc3c2oc2ccccc23)CC(C)O1 (centres undefined)	90	97	93	73	94
O=C(Nc1cccc(C(F)(F)F)c1)Nc1ccc(N2CCCC2)c(S(=O)(=O)Nc2ccccc2Cl)c1	1.5*	.	.	.	1.5*
CCOc1c(Cl)cc(CNCC(C)C)cc1Cl	101	103	100	102	100
C[C@@H](C(=O)N[C@H](C(=O)O)c1ccccc1)n1nnc2ccccc2c1=O	81	.	.	.	90
Cc1ccc2c(Cl)cc(Cl)c(OCC(=O)NCc3ccco3)c2n1	52	87	83	52	58
CC(NC(=O)C1(C)CC1(Br)Br)C(C)(C)C (centres undefined)	101	.	.	.	105
Cc1ccccc1CS(=O)(=O)c1cnc2ccccc2n1	8	76	74	16*	15
CCCCCSc1nc(N2CCOCC2)c2c(c1C#N)CC(C)(C)OC2	69	83	91	33*	80
COc1ccc(C2=Nn3c(nnc3-c3cccnc3)SC2)cc1OC	.	45*	71	85	.
O=C(O)c1ccc(COc2ccc3c4c(c(=O)oc3c2)CCC4)o1	94	103	112	92	101
Cc1ccc(NC(=O)/C=C/c2ccc([N+](=O)[O-])s2)cc1	4	.	.	.	9
O=C(Cn1cnc2sc(-c3ccccc3)cc2c1=O)NCc1ccco1	45	68	54	26*	49
CN(c1ccccc1C(=O)O)S(C)(=O)=O	109	101	101	93	101
Cc1ccc(NC(=O)/C=C/c2ccc([N+](=O)[O-])s2)c(C)c1	1.1*	.	.	.	2.6*
CCCn1c(NC(=O)C2CCN(S(=O)(=O)c3cccs3)CC2)nc2ccccc21	8	65	72	39*	10
CN1CC=C2C(C#N)=C(N)C(C#N)(C#N)[C@H](c3ccoc3)[C@H]2C1	69	95	104	56	76
Cc1nn(-c2ccccn2)c2nc(-c3cccs3)cc(C(=O)NCc3ccco3)c12	66	101	71	16*	64
CNc1nc(OCC(F)(F)F)nc(N2CCN(C34CC5CC(CC(C5)C3)C4)CC2)n1	.	94	95	90	.
Cc1ccc(NC(=O)COc2ccc(/C=N/NC(=O)CSCc3ccccc3)cc2)cc1	95	.	.	.	83
O=c1nccc(NCc2ccco2)[nH]1	94	107	107	103	90
C=CCn1c(SCC(O)Cn2c3ccccc3c3ccccc32)nnc1-c1ccco1 (centres undefined)	78	87	62	26*	86
CS(=O)c1nc(-c2ccc(Br)cc2)cc(-c2ccccc2)c1C#N (centres undefined)	1.8*	6.6*	9.9*	1.5*	1.8*
CCOc1ccc(OCC)c(NC(=O)CN2CCN(c3cccc(C)c3)C(C)C2)c1 (centres undefined)	88	76	63	19*	32
O=C(NCCc1ccccc1)C(=O)NCC1CCCO1 (centres undefined)	100	105	89	106	93
COC(=O)Nc1nc2c(s1)CCCC2	1.0*	96	89	98	1.1*
SMILES	HCT116 PTEN-null	Fibroblast inh	HUVEC prolif 384	H69AR growth 86K	HCT116 bCat-KO
CCCCN(C)CC(O)Cn1cc(/C=C/C(=O)c2cccs2)c2ccccc21 (centres undefined)	1.6*	.	.	.	1.6*
CCN(CC)CCn1c2ccccc2c2cnc(N)c(C#N)c21	4	22*	77	29*	4.3*
NC(=S)N/N=C/c1ccc(-c2ccc(Cl)c(Cl)c2)o1	56	81	69	51	53
COC(=O)c1cc(=O)nc2sccn12	102	104	97	84	101
COC(=O)c1cc(NC(=O)c2c(Cl)nc3sccn23)cc(C(=O)OC)c1	63	6.7*	68	36*	57
CCOC(=O)CNC(=O)CSc1nc2cccnc2n1Cc1ccccc1	91	103	105	93	92
Cc1ccc(NC(=O)CC(O)(C(F)(F)F)C(F)(F)F)cc1	90	96	110	22*	100
Cc1ccc(-c2nnc(SCC(=O)Nc3sc(C)c(C)c3C#N)n2C)cc1	94	97	83	83	82
COc1cc(Cl)c(C)cc1NC(=O)CSc1ccc(NC(C)=O)cc1	84	.	.	.	86
COc1ccc(C)cc1NC(=O)CC(O)(C(F)(F)F)C(F)(F)F	90	97	87	74	96
N#Cc1ccccc1Cn1c(=O)n(Cc2ccc(C(=O)NCc3ccco3)cc2)c(=O)c2ccccc21	19	53	26*	12*	20
COC1(OC)C(/C=C/c2ccc(Cl)cc2)C(C#N)(C#N)C1(OC)OC (centres undefined)	3.0*	52	7.0*	-0.4*	4.2*
COc1ccc(/C=C(/NC(=O)c2ccccc2)c2nc3ccccc3[nH]2)cc1OC	98	.	.	.	86
Cc1ccc(S(=O)(=O)CCC(=O)Nc2nc3c(s2)CCCC3)cc1	26	51	79	24*	16
Cn1c(SCc2cccc(Cl)c2)nc(C(F)(F)F)cc1=O	85	.	.	.	78
C#CCSc1nnc(-c2cccc3ccccc23)o1	.	65	64	21*	.
C#CCn1c(=NC(=O)c2cccs2)sc2cccc(OCC)c21	92	95	79	23*	92
OC(c1cccs1)(c1cccs1)C1C[N+]2(CF)CCC1CC2 (centres undefined)	97	.	.	.	92
COc1ccccc1N1CCN(CC(=O)Nc2cc(C)nn2-c2nc(C)cc(C)n2)CC1	.	37*	38	19*	.
COc1cc2c(cc1OC)C1(Nc3c-2c(Cc2ccccc2)nn3-c2ccccc2)C(=O)Nc2ccccc21 (centres undefined)	87	85	53	26*	96
O=C(O)c1sc2cc(C(F)(F)F)cnc2c1-c1ccccc1	107	.	.	.	101
CC1C/C(=N\Nc2ccc(S(N)(=O)=O)cc2[N+](=O)[O-])CC(C)(C)C1 (centres undefined)	61	.	.	.	61
COc1ccc(-c2cc(C(=O)Nc3nc4ccccc4s3)c3ccccc3n2)cc1OC	50	.	.	.	61
O=C(/C=C/c1ccc([N+](=O)[O-])cc1)NCc1cccnc1	81	.	.	.	97
COc1ccc(NC(=O)c2cccs2)cc1OC	81	106	97	107	103
SMILES	HCT116 PTEN-null	Fibroblast inh	HUVEC prolif 384	H69AR growth 86K	HCT116 bCat-KO
Cc1ccc(-c2nn3c(-c4cccc(Cl)c4)nnc3s2)cc1	.	98	72	21*	.
COc1ccccc1CNCC(O)Cn1c2ccccc2c2ccccc21 (centres undefined)	1.4*	.	.	.	1.5*
NS(=O)(=O)c1ccc(CCN=Cc2ccccc2O)cc1	104	.	.	.	102
C=CCNC(=O)c1c(N)n(-c2ccc3c(c2)OCO3)c2nc3ccccc3nc12	38	31*	37	13*	65
Cc1ccc(S(=O)(=O)N(C)CCCC(=O)Nc2cccc3ccccc23)cc1	63	.	.	.	65
COC(=O)NC(=S)Nc1ccc(Oc2ccc(Cl)cc2Cl)c(Cl)c1	26	103	57	24*	23

Compound activity deposited in PubChem BioAssay by SRMLSC.
